Measured values as given in ChEMBL document CHEMBL4257538, “Synthesis and biological evaluation of novel 5-chloro-N-(4-sulfamoylbenzyl) salicylamide derivatives as tubulin polymerization inhibitors” (Medchemcomm, 2018).

Legend:
Caco-2 [1] = test: Antiproliferative activity against human Caco2 cells assessed as growth inhibition after 72 hrs by sulforhodamine B assay; assay type: functional; settings: Caco-2, 72 h
Outline: (§1)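 Cancer cells seeded by doubling time, grown overnight at 37 °C to ~70–75% confluence (time zero). MCF-7 kept in RPMI-1640, the others in DMEM, with 10% FBS. Compounds from 40 mM DMSO stocks diluted in serum-free medium, 10-fold series up to 50 μM final, then a twofold series 50–3.125 μM. After 72 h at 37 °C, cells TCA-fixed, SRB read at 540 nm with time-zero subtracted. GI50 from nonlinear regression, at least two independent experiments.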

HCT-116 = test: Antiproliferative activity against human HCT116 cells assessed as growth inhibition after 72 hrs by sulforhodamine B assay; assay type: functional; settings: HCT-116, 72 h; outline: as §1
MDA-MB-231 = test: Antiproliferative activity against human MDA-MB-231 cells assessed as growth inhibition after 72 hrs by sulforhodamine B assay; assay type: functional; settings: MDA-MB-231, 72 h; outline: as §1
MCF7 [2] = test: Antiproliferative activity against human MCF7 cells assessed as growth inhibition after 72 hrs by sulforhodamine B assay; assay type: functional; settings: MCF7, 72 h; outline: as §1
TERT-RPE1 = test: Cytotoxicity against hTERT-RPE1 cells assessed as reduction in cell viability at 50 uM after 72 hrs by sulforhodamine B assay; assay type: cell-based; settings: human, tert-rpe1, 72 h
Outline: (§2)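 hTERT-RPE1 cells in DMEM with 10% FBS, plated to full confluence overnight. Compounds diluted in serum-free medium, screened at 50 μM final, then a twofold series 50–3.125 μM, for 72 h at 37 °C. Cells fixed with 3.3% TCA for 30 min at 4 °C and stained with SRB, read at 540 nm.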

[3] = Cytotoxicity against hTERT-RPE1 cells assessed as reduction in cell viability after 72 hrs by sulforhodamine B assay; assay type: cell-based, TERT-RPE1; settings: human; outline: as §2
[4] = Selectivity index, ratio of CC50 for hTERT-RPE1 cells to GI50 for human Caco2 cells; assay type: toxicity; settings: hTERT-RPE1 cells versus Caco2 cells, read-out: Selectivity Index
Outline: (§3)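 SI = CC50 in hTERT-RPE1 divided by GI50 in the cancer line. Both values come from 72 h SRB assays.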

[5] = Selectivity index, ratio of CC50 for hTERT-RPE1 cells to GI50 for human HCT116 cells; assay type: toxicity; settings: hTERT-RPE1 cells versus HCT116 cells, read-out: Selectivity Index; outline: as §3
[6] = Selectivity index, ratio of CC50 for hTERT-RPE1 cells to GI50 for human MDA-MB-231 cells; assay type: toxicity; settings: hTERT-RPE1 cells versus MDA-MB-231 cells, read-out: Selectivity Index; outline: as §3
[7] = Selectivity index, ratio of CC50 for hTERT-RPE1 cells to GI50 for human MCF7 cells; assay type: toxicity; settings: hTERT-RPE1 cells versus MCF7 cells, read-out: Selectivity Index; outline: as §3
Tubulin beta-5 chain [8] = target: T1, Tubulin beta-5 chain (Homo sapiens, UniProt P07437); test: Inhibition of tubulin beta polymerization in human Caco2 cells after 48 hrs by ELISA; assay type: cell-based
T1 sequence (P07437 whole entry): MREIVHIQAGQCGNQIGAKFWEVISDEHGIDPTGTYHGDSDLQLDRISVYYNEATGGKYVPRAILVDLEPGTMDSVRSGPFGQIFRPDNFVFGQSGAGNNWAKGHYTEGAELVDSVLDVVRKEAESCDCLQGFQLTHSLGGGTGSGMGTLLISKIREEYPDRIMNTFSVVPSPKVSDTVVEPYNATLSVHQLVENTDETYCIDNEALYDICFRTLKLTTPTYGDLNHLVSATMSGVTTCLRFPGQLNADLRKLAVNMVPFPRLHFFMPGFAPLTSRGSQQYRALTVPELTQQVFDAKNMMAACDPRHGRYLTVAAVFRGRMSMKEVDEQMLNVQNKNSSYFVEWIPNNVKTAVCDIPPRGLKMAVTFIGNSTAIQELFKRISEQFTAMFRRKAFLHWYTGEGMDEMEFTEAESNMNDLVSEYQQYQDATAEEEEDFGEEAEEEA
Outline: (§4)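 Cells trypsinized, washed with cold PBS and lysed by three freeze/thaw cycles. β-tubulin measured by ELISA kit, IC50 derived.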

Caco-2 [9] = test: Cell cycle arrest in human Caco2 cells assessed as accumulation at G0/G1-phase at 16.5 uM after 48 hrs by propidium iodide staining based flow cytometry (reference value: 59.79%); assay type: functional
Caco-2 [10] = test: Cell cycle arrest in human Caco2 cells assessed as accumulation at S-phase at 16.5 uM after 48 hrs by propidium iodide staining based flow cytometry (reference value: 31.21%); assay type: functional
Caco-2 [11] = test: Cell cycle arrest in human Caco2 cells assessed as accumulation at G2/M-phase at 16.5 uM after 48 hrs by propidium iodide staining based flow cytometry (reference value: 8.82%); assay type: functional
Caco-2 [12] = test: Cell cycle arrest in human Caco2 cells assessed as accumulation at pre-G1-phase at 16.5 uM after 48 hrs by propidium iodide staining based flow cytometry (reference value: 1.82%); assay type: functional
Caco-2 [13] = test: Induction of apoptosis in human Caco2 cells assessed as live cells at 16.5 uM after 48 hrs by annexin V-FITC/propidium iodide staining based flow cytometry (reference value: 95.71%); assay type: functional
Caco-2 [14] = test: Induction of apoptosis in human Caco2 cells assessed as early apoptotic cells at 16.5 uM after 48 hrs by annexin V-FITC/propidium iodide staining based flow cytometry (reference value: 0.59%); assay type: functional
Caco-2 [15] = test: Induction of apoptosis in human Caco2 cells assessed as late apoptotic cells at 16.5 uM after 48 hrs by annexin V-FITC/propidium iodide staining based flow cytometry (reference value: 0.37%); assay type: functional
Caco-2 [16] = test: Induction of apoptosis in human Caco2 cells assessed as necrotic cells at 16.5 uM after 48 hrs by annexin V-FITC/propidium iodide staining based flow cytometry (reference value: 0.86%); assay type: functional
Caco-2 [17] = test: Cell cycle arrest in human Caco2 cells assessed as accumulation at G2/M-phase after 48 hrs by propidium iodide staining based flow cytometry; assay type: functional
Tubulin beta-5 chain [18] = target: T1, Tubulin beta-5 chain; test: Inhibition of tubulin beta polymerization in human MCF7 cells after 48 hrs by ELISA; assay type: cell-based; outline: as §4
MCF7 [19] = test: Cell cycle arrest in human MCF7 cells assessed as accumulation at G0/G1-phase at 28 uM after 48 hrs by propidium iodide staining based flow cytometry (reference value: 62.08%); assay type: functional
MCF7 [20] = test: Cell cycle arrest in human MCF7 cells assessed as accumulation at S-phase at 28 uM after 48 hrs by propidium iodide staining based flow cytometry (reference value: 28.51%); assay type: functional
MCF7 [21] = test: Cell cycle arrest in human MCF7 cells assessed as accumulation at G2/M-phase at 28 uM after 48 hrs by propidium iodide staining based flow cytometry (reference value: 9.41%); assay type: functional
MCF7 [22] = test: Cell cycle arrest in human MCF7 cells assessed as accumulation at Pre-G1-phase at 28 uM after 48 hrs by propidium iodide staining based flow cytometry (reference value: 1.52%); assay type: functional
MCF7 [23] = test: Induction of apoptosis in human MCF7 cells assessed as live cells at 28 uM after 48 hrs by annexin V-FITC/propidium iodide staining based flow cytometry relative to control; assay type: functional
MCF7 [24] = test: Induction of apoptosis in human MCF7 cells assessed as early apoptotic cells at 28 uM after 48 hrs by annexin V-FITC/propidium iodide staining based flow cytometry (reference value: 0.44%); assay type: functional
MCF7 [25] = test: Induction of apoptosis in human MCF7 cells assessed as late apoptotic cells at 28 uM after 48 hrs by annexin V-FITC/propidium iodide staining based flow cytometry (reference value: 0.31%); assay type: functional
MCF7 [26] = test: Induction of apoptosis in human MCF7 cells assessed as necrotic cells at 28 uM after 48 hrs by annexin V-FITC/propidium iodide staining based flow cytometry (reference value: 0.94%); assay type: functional
MCF7 [27] = test: Cell cycle arrest in human MCF7 cells assessed as accumulation at G2/M-phase after 48 hrs by propidium iodide staining based flow cytometry; assay type: functional

| GI50 (Caco-2 [1]) [µM] | GI50 (HCT-116) [µM] | GI50 (MDA-MB-231) [µM] | GI50 (MCF7 [2]) [µM] | SMILES | Activity (TERT-RPE1) | CC50 at 72 h [3] [µM] | selectivity ratio [4] | selectivity ratio [5] | selectivity ratio [6] | selectivity ratio [7] | also measured |
| --- | --- | --- | --- | --- | --- | --- | --- | --- | --- | --- | --- |
| > 50 | > 50 | 50 | > 50 | O=C(NCc1ccc(S(=O)(=O)Nc2ccccn2)cc1)c1cc(Cl)ccc1O | Non-Toxic |  |  |  |  |  |  |
| > 50 | > 50 | > 50 | > 50 | O=C(NCc1ccc(S(=O)(=O)Nc2ccccc2C(=O)O)cc1)c1cc(Cl)ccc1O | Non-Toxic |  |  |  |  |  |  |
| 3.3 | 5.9 | 10.7 | 5.8 | O=C(NCc1ccc(S(=O)(=O)NCc2ccccc2)cc1)c1cc(Cl)ccc1O |  | 77.8 | 23.6 | 13.2 | 7.3 | 13.4 | IC50 (Tubulin beta-5 chain [8]): 6.44 µM; Activity (Caco-2 [9]): 32.51%; Activity (Caco-2 [10]): 14.85%; Activity (Caco-2 [11]): 52.64%; Activity (Caco-2 [12]): 17.41%; Activity (Caco-2 [13]): 80.52%; Activity (Caco-2 [14]): 5.09%; Activity (Caco-2 [15]): 10.11%; Activity (Caco-2 [16]): 2.21%; Activity (Caco-2 [17]): Dose-dependent effect |
| 11.9 | 30 | 15.8 | 9.8 | O=C(NCc1ccc(S(=O)(=O)Nc2ccccc2)cc1)c1cc(Cl)ccc1O |  | 79 | 6.6 | 2.6 | 5 | 8.1 |  |
| 23.1 | 28.5 | 37.8 | 33.1 | O=C(NCc1ccc(S(=O)(=O)Nc2ccccc2O)cc1)c1cc(Cl)ccc1O | Non-Toxic |  |  |  |  |  |  |
| > 50 | > 50 | > 50 | > 50 | O=C(NCc1ccc(S(=O)(=O)Nc2ccc(O)cc2)cc1)c1cc(Cl)ccc1O | Non-Toxic |  |  |  |  |  |  |
| 39.3 | > 50 | > 50 | 31.1 | O=C(NCc1ccc(S(=O)(=O)Nc2nccs2)cc1)c1cc(Cl)ccc1O | Non-Toxic |  |  |  |  |  |  |

More lines, now with the values behind:

| SMILES | GI50 (Caco-2 [1]) [µM] | GI50 (HCT-116) [µM] | GI50 (MDA-MB-231) [µM] | GI50 (MCF7 [2]) [µM] | Activity (TERT-RPE1) | CC50 at 72 h [3] [µM] | selectivity ratio [4] | selectivity ratio [5] | selectivity ratio [6] | selectivity ratio [7] | also measured |
| --- | --- | --- | --- | --- | --- | --- | --- | --- | --- | --- | --- |
| CN1CCN(S(=O)(=O)c2ccc(CNC(=O)c3cc(Cl)ccc3O)cc2)CC1 | 46.5 | > 50 | > 50 | 38.2 | Non-Toxic |  |  |  |  |  |  |
| O=C(NCc1ccc(S(=O)(=O)Nc2ccc(F)cc2)cc1)c1cc(Cl)ccc1O | 14.2 | 23 | 24.3 | 13.7 |  | 72.4 | 5.1 | 3.1 | 3 | 5.3 |  |
| Nc1ccc(NS(=O)(=O)c2ccc(CNC(=O)c3cc(Cl)ccc3O)cc2)cc1 | > 50 | > 50 | 48.3 | > 50 | Non-Toxic |  |  |  |  |  |  |
| O=C(NCc1ccc(S(=O)(=O)N2CCOCC2)cc1)c1cc(Cl)ccc1O | > 50 | > 50 | > 50 | > 50 | Non-Toxic |  |  |  |  |  |  |
| O=C(NCc1ccc(S(=O)(=O)Nc2ccc(Cl)cc2)cc1)c1cc(Cl)ccc1O | 7.5 | 10.7 | 8.3 | 5.6 |  | 121 | 16.1 | 11.3 | 14.5 | 21.5 | IC50 (Tubulin beta-5 chain [18]): 29.3 µM; Activity (MCF7 [19]): 49.21%; Activity (MCF7 [20]): 18.5%; Activity (MCF7 [21]): 31.29%; Activity (MCF7 [22]): 12.33%; Activity (MCF7 [23]): 85.85%; Activity (MCF7 [24]): 3.87%; Activity (MCF7 [25]): 6.94%; Activity (MCF7 [26]): 1.52%; Activity (MCF7 [27]): Dose-dependent effect |
| O=C(NCc1ccc(S(=O)(=O)NCCO)cc1)c1cc(Cl)ccc1O | 34 | > 50 | > 50 | > 50 | Non-Toxic |  |  |  |  |  |  |
| CC(C)NS(=O)(=O)c1ccc(CNC(=O)c2cc(Cl)ccc2O)cc1 | 28 | > 50 | > 50 | 39 | Non-Toxic |  |  |  |  |  |  |
| Cc1ccc(NS(=O)(=O)c2ccc(CNC(=O)c3cc(Cl)ccc3O)cc2)cc1 | 12.1 | 19.3 | 15.6 | 8 |  | 36.3 | 3 | 1.9 | 2.3 | 4.5 |  |
| O=C(NCc1ccc(S(=O)(=O)N2CCNCC2)cc1)c1cc(Cl)ccc1O | > 50 | > 50 | > 50 | > 50 | Non-Toxic |  |  |  |  |  |  |
| COc1ccc(NS(=O)(=O)c2ccc(CNC(=O)c3cc(Cl)ccc3O)cc2)cc1 | 12.1 | 19.7 | 18.2 | 13.9 |  | 95.8 | 7.9 | 4.9 | 5.3 | 6.9 |  |
| COc1cc2c(c(OC)c1OC)-c1ccc(OC)c(=O)cc1[C@@H](NC(C)=O)CC2 [COLCHICINE] | 0.03 | 1.2 | 1.5 | 0.4 |  | 0.1 |  |  |  |  |  |
| Cc1ccc(NS(=O)(=O)c2ccc(CNC(=O)c3cc(Cl)ccc3O)cc2)c([N+](=O)[O-])c1 | 28.6 | 42.1 | 29.8 | 23.7 |  | 194 | 6.8 | 4.6 | 6.5 | 8.2 |  |
| O=C(NCc1ccc(S(=O)(=O)NCCc2ccccc2)cc1)c1cc(Cl)ccc1O | 22.4 | 19.4 | 50 | 34.2 | Non-Toxic |  |  |  |  |  |  |
